For one data set, the system named is Leishmania major. In words: Antileishmanial activity against intracellular Leishmania major amastigotes. Format: functional, organism-based.
Data set [1] deals with Leishmania donovani. Briefly: Antileishmanial activity against intracellular Leishmania donovani LV82 amastigotes infected in CD-1 mouse peritoneal macrophage. The data set is classed as functional, organism-based. The gist of the method: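 CD-1 mouse peritoneal macrophages, 5 × 10^4 cells/well in RPMI 1640 + 10% heat-inactivated FBS, adhered overnight. Infected overnight with stationary-phase LV82 promastigotes (5:1 parasite:macrophage), 37°C, 5% CO2. Medium then replaced with compound or vehicle for 72 h at 37°C. Methanol-fixed, Giemsa-stained; % infected macrophages counted at ×1,000. IC50 by four-parameter logistic nonlinear regression.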

Data set [2] relates to Mus musculus. In words: Toxicity in BALB/c mouse assessed as ataxia at 100 mg/kg/day, ip after second dose. Format: organism-based. Set-up: route intraperitoneal. Particulars: in vivo.
The nature of data set [3]: Clearance in Swiss Webster mouse at 1 mg/kg, iv by HPLC-MS/MS analysis. Particulars: in vivo. Set-up: dose 1 mg/kg, route intravenous. The data set is classed as ADME, organism-based. The gist of the method: (§1)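 Male Swiss Webster mice, n = 3 per time point. For i.v., the compound was dissolved in sterile water, diluted 1:1 with 2× saline, and given as a tail-vein bolus over ~10–20 s. For p.o., it was given by gavage in sterile water. Dose volume was 5 ml/kg. Terminal plasma was taken from 5 min to 72 h and measured by HPLC-MS/MS (calibration 2.5–10,000 nM). Parameters came from noncompartmental analysis.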

Data set [4] deals with Mus musculus. In words: Toxicity in BALB/c mouse assessed as occurrence of ruffled fur at 150 mg/kg/day, po administered for five days measured on day 4. The data set is classed as organism-based. Set-up: route oral. Particulars: in vivo. The gist of the method: (§2)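 Female BALB/c mice (n = 5 per dose), dosed once daily for 5 consecutive days p.o. (20 ml/kg) or i.v. (10 ml/kg) with compound in sterile water, prepared fresh daily under yellow light. Vehicle controls n = 5 per route. Clinical observations, body weights, serum chemistry and hematology on day 6 before necropsy; histopathology of formalin-fixed tissues. Chemistry analysed by one-way ANOVA with Dunnett's posttest.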

Data set [5] deals with Mus musculus. Briefly: Toxicity in BALB/c mouse assessed as hyperactivity at 150 mg/kg/day, po administered for five days measured on day 5. Particulars: in vivo. Format: organism-based. Further details: route oral. A digest of the protocol:
as §2

Data set [6] has as its system Mus musculus. Briefly: Hepatotoxicity in BALB/c mouse assessed as AST level in serum at 25 mg/kg/day, po administered for five days (Rvb= 70 U/L). Further details: route oral. Format: toxicity, organism-based. Particulars: in vivo.
Data set [7] deals with Mus musculus. In words: Hepatotoxicity in BALB/c mouse assessed as AST level in serum at 50 mg/kg/day, po administered for five days (Rvb= 70 U/L). Format: toxicity, organism-based. Set-up: route oral. Particulars: in vivo.
The subject of data set [8] is Mus musculus. Briefly: Hepatotoxicity in BALB/c mouse assessed as ALT level in serum at 50 mg/kg/day, po administered for five days (Rvb= 36 U/L). Particulars: in vivo. Set-up: route oral. The data set is classed as toxicity, organism-based.
Data set [9] has as its system Mus musculus. In words: Hepatotoxicity in BALB/c mouse assessed as alkaline phosphatase level in serum at 5 mg/kg/day, iv administered for five days (Rvb= 134 U/L). Format: toxicity, organism-based. Further details: route intravenous. Particulars: in vivo.
Data set [10] relates to Mus musculus. Briefly: Hepatotoxicity in BALB/c mouse assessed as alkaline phosphatase level in serum at 20 mg/kg/day, iv administered for five days (Rvb= 134 U/L). Format: toxicity, organism-based. Further details: route intravenous. Particulars: in vivo.
For data set [11], the system named is Mus musculus. Briefly: Renal toxicity in BALB/c mouse assessed as phosphorus level in serum at 5 mg/kg/day, iv administered for five days (Rvb= 6.1 mg/dl). Format: organism-based. Set-up: route intravenous. Particulars: in vivo. A digest of the protocol: as §2
In data set [12] the test system is Mus musculus. Briefly: Hepatotoxicity in BALB/c mouse assessed as alkaline phosphatase level in serum at 25 mg/kg/day, po administered for five days (Rvb= 129 U/L). Particulars: in vivo. The data set is classed as toxicity, organism-based. Further details: route oral.
Data set [13] is described as follows: Half life in human liver microsome by HPLC-MS/MS analysis in presence of 0.1 uM NADPH. The data set is classed as ADME. Particulars: liver microsomes. The gist of the method: (§3)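 Pooled liver microsomes with NADPH. Substrate at final 0.1, 1.0 and 10 μM with 0.5% DMSO, incubated up to 60 min at 37°C. Reactions were stopped with 7:1 methanol-water containing 0.1% TFA and 30 nM internal standard. Remaining substrate was measured by HPLC-MS/MS, and t1/2 came from a one-phase exponential decay fit.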
In general terms: Microsomes from liver hold many membrane-bound enzymes, among them those of drug oxidation.

The nature of data set [14]: Half life in human liver microsome by HPLC-MS/MS analysis in presence of 10 uM NADPH. Format: ADME. Particulars: liver microsomes. The gist of the method:
(§4)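 Pooled liver microsomes (human, mouse, rat) with NADPH. Substrate added from DMSO to final 0.1, 1.0 or 10 μM, with 0.5% (vol/vol) organic solvent. Incubated at 37°C for up to 60 min. Stopped with 2 volumes of 7:1 methanol-water containing 0.1% TFA and 30 nM internal standard, then centrifuged. Remaining substrate was measured by HPLC-MS/MS, and t1/2 was obtained by one-phase exponential decay fit (t1/2 = 0.693/k).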

Data set [15] can be described thus: Half life in rat liver microsome by HPLC-MS/MS analysis in presence of 0.1 uM NADPH. Particulars: liver microsomes. The data set is classed as ADME. The gist of the method:
as §4

Data set [16] can be described thus: Half life in rat liver microsome by HPLC-MS/MS analysis in presence of 10 uM NADPH. The data set is classed as ADME. Particulars: liver microsomes. A digest of the protocol: as §4
Data set [17] can be described thus: Half life in mouse liver microsome by HPLC-MS/MS analysis in presence of 0.1 uM NADPH. Format: ADME. Particulars: liver microsomes. A digest of the protocol: as §4
Data set [18] in a line: Half life in golden Syrian hamster liver microsome by HPLC-MS/MS analysis in presence of 1 uM NADPH. Format: ADME, Mesocricetus auratus. Particulars: liver microsomes. The gist of the method:
as §3

Data set [19] is described as follows: Induction of mutagenicity in Salmonella serovar Typhimurium TA 100 assessed as number of revertant colonies at 1 ug by Ames assay in presence of Aroclor 1254-induced rat liver S9 metabolic activation system. The data set is classed as toxicity, subcellular, Salmonella enterica subsp. enterica serovar Typhimurium. A digest of the protocol: (§5)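 Ames plate incorporation with S. Typhimurium TA98 and TA100, with or without Aroclor 1254-induced rat liver S9 (10% vol/vol). Compound was dissolved in sterile water and serially diluted to 1–500 μg/plate. Positive controls were 2-nitrofluorene and sodium azide without S9, and 2-aminoanthracene with S9; sterile water and DMSO served as vehicles. Revertant colonies and background lawn were scored. A mutagen was defined as a mean revertant count at least 2-fold over solvent control. Single experiment.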
Background: The Ames test uses bacterial strains that need an amino acid and regain growth without it when mutated back.

A short description of data set [20]: Half life in Swiss Webster mouse at 5 mg/kg, iv by HPLC-MS/MS analysis. The data set is classed as ADME, organism-based. Further details: dose 5 mg/kg, route intravenous. Particulars: in vivo. A digest of the protocol: as §1
The subject of data set [21] is Leishmania donovani. In words: Antileishmanial activity against Leishmania donovani WR378 infected in golden Syrian hamster assessed as reduction in liver parasitemia at 100 mg/kg/day, po administered for five days. Format: functional. Particulars: 120 h. The gist of the method:
(§6)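 11-day golden hamster VL model adapted from an 8-day method, using L. donovani WR378 metacyclic promastigotes. Dosing was oral, once daily for 5 days. Animals were euthanized on day 11 post-infection. Liver, spleen and femoral bone marrow (flushed with Schneider's medium) were harvested.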

The test system of data set [22] is Leishmania donovani. In words: Antileishmanial activity against Leishmania donovani WR378 infected in golden Syrian hamster assessed as reduction in bone marrow parasitemia at 100 mg/kg/day, po administered for five days. Format: functional. Particulars: 120 h. The gist of the method: as §6
The test system of data set [23] is Mus musculus. Briefly: Hepatotoxicity in BALB/c mouse assessed as ALT level in serum at 30 mg/kg/day, iv administered for five days (Rvb= 34 U/L). The data set is classed as toxicity, organism-based. Further details: route intravenous. Particulars: in vivo.
Data set [24] relates to Mus musculus. Briefly: Renal toxicity in BALB/c mouse assessed as phosphorus level in serum at 30 mg/kg/day, iv administered for five days (Rvb= 6.1 mg/dl). The data set is classed as organism-based. Further details: route intravenous. Particulars: in vivo. The gist of the method: as §2
Data set [25] deals with Mus musculus. Briefly: Renal toxicity in BALB/c mouse assessed as blood urea nitrogen level in serum at 150 mg/kg/day, po administered for five days (Rvb= 29 mg/dl). The data set is classed as organism-based. Further details: route oral. Particulars: in vivo. The gist of the method:
as §2

Data set [26] in a line: Induction of mutagenicity in Salmonella serovar Typhimurium TA 98 assessed as number of revertant colonies at 100 ug by Ames assay in presence of Aroclor 1254-induced rat liver S9 metabolic activation system. The data set is classed as toxicity, subcellular, Salmonella enterica subsp. enterica serovar Typhimurium. A digest of the protocol: as §5

Broadly, the IC50 is the concentration needed to halve the response being measured. The term clearance denotes the volume of plasma or blood freed of the substance per unit of time. High values mean efficient removal, low ones inefficient removal. The term half-life denotes the time in which the quantity being followed falls by half. The term inhibition in vivo denotes the percentage by which the read-out fell short of the control.

Structures are written as SMILES.

With `CCOc1cc(NC(=N)c2ccccn2)ccc1-c1ccc(-c2ccc(NC(=N)c3ccccn3)cc2OCC)o1`, the IC50 was 0.026 µM with Leishmania major and 4.5 µM with Leishmania donovani [1]. Besides, the Activity result in the data set with Mus musculus [2] was “Toxic”; with Mus musculus [4], “Toxic”; in the data set on Mus musculus [5], “Toxic”; in the data set with Mus musculus [6] it was 67 U/L; with Mus musculus [7], 77 U/L; in the data set with Mus musculus [8], 34 U/L. Moreover, the Activity with Mus musculus [9] was 113 U/L; with Mus musculus [10], 107 U/L; in the data set with Mus musculus [11], 7.1 mg/dL; with Mus musculus [12], 136 U/L. The same molecule came in with a clearance in [3] of 2.7 L/h/kg. The half-life in data set [13] is greater than 2 h; in data set [14] it was greater than 2 h; in data set [15], 1.33 h; in data set [16] it was greater than 2 h; in data set [17] it was 0.25 h; in data set [18], greater than 2 h.
In the case of `CC(C)Oc1cc(NC(=N)c2ccccn2)ccc1-c1ccc(-c2ccc(NC(=N)c3ccccn3)cc2OC(C)C)o1`, the Activity is on record as 159 in data set [19]; 35 U/L with Mus musculus [23]; 75 U/L in the data set with Mus musculus [6]; 90 U/L with Mus musculus [7]; 45 U/L with Mus musculus [8]; 103 U/L in the data set on Mus musculus [9]. For the same molecule, the Activity in the data set on Mus musculus [10] came to 104 U/L; in the data set with Mus musculus [11] it was 7 mg/dL; with Mus musculus [24], 7.6 mg/dL; in the data set with Mus musculus [25] it was 29 U/L; with Mus musculus [12], 126 U/L; in data set [26], 38. In addition, the half-life in [20] was 24 h; in data set [13], greater than 2 h; in [14] it was greater than 2 h; in data set [15] it was 1.6 h; in data set [16], greater than 2 h; in [17], 0.433 h. Moreover, the half-life in data set [18] was greater than 2 h. In addition, the 50% inhibitory concentration (IC50) is 0.014 µM with Leishmania major and 2.8 µM in the data set with Leishmania donovani [1]. Besides, the inhibition in vivo at 100 mg/kg/day in the data set on Leishmania donovani [21] was 89%; with Leishmania donovani [22], 92%. For the same molecule, the clearance in [3] worked out at 0.594 L/h/kg.

The record behind these values is ChEMBL document CHEMBL1275590, “Novel arylimidamides for treatment of visceral leishmaniasis” (Antimicrob Agents Chemother, 2010).
